Assay results: ChEMBL document CHEMBL4382218, “Design, synthesis and antifungal evaluation of borrelidin derivatives” (Bioorg Med Chem, 2018)
Active and inactive are the calls of the source.

Experiments:
Type in all cases: functional, organism-based
Candida parapsilosis = assay: Antifungal activity against Candida parapsilosis ATCC 22019 at 100 ug/ml after 48 hrs by micro broth dilution method
Procedure, shortened: (§1)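 Broth microdilution in RPMI-1640 (NaHCO3, MOPS, pH 7.0). Compounds are dissolved in DMSO and serially diluted 2-fold to eight concentrations, with stocks of […]. Fungal inocula are 2 × 10³ cfu/mL. Plates are incubated 48 h at 28 °C. The MIC is the lowest concentration with no turbidity, and the highest concentration tested is 100 μg/mL.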

Candida albicans = assay: Antifungal activity against Candida albicans ATCC MYA-2876 at 100 ug/ml after 48 hrs by micro broth dilution method; procedure, shortened: as §1
Aspergillus fumigatus = assay: Antifungal activity against Aspergillus fumigatus CCTCC AF 93048 at 100 ug/ml after 48 hrs by micro broth dilution method; procedure, shortened: as §1

Measured: Activity

C[C@@H]1C[C@H](C)C[C@H](C)[C@@H](O)CC(=O)O[C@H]([C@@H]2CCC[C@H]2C(=O)OCCN2CCN(Cc3ccc(Cl)cc3)CC2)C/C=C/C=C(/C#N)[C@H](O)[C@@H](C)C1
inactive: all assays above

C[C@@H]1C[C@H](C)C[C@H](C)[C@@H](O)CC(=O)O[C@H]([C@@H]2CCC[C@H]2C(=O)OCCN2CCN(Cc3ccccc3)CC2)C/C=C/C=C(/C#N)[C@H](O)[C@@H](C)C1
inactive: all assays above

CCCCCN(CCCC)C(=O)[C@@H]1CCC[C@H]1[C@@H]1C/C=C/C=C(/C#N)[C@H](O)[C@@H](C)C[C@H](C)C[C@H](C)C[C@H](C)[C@@H](O)CC(=O)O1
inactive: all assays above

C[C@@H]1C[C@H](C)C[C@H](C)[C@@H](O)CC(=O)O[C@H]([C@@H]2CCC[C@H]2C(=O)N2CCN(C)CC2)C/C=C/C=C(/C#N)[C@H](O)[C@@H](C)C1
inactive: all assays above

C[C@@H]1C[C@H](C)C[C@H](C)[C@@H](O)CC(=O)O[C@H]([C@@H]2CCC[C@H]2C(=O)OCCN2CCN(Cc3ccc(F)cc3F)CC2)C/C=C/C=C(/C#N)[C@H](O)[C@@H](C)C1
inactive: all assays above

C[C@@H]1C[C@H](C)C[C@H](C)[C@@H](O)CC(=O)O[C@H]([C@@H]2CCC[C@H]2C(=O)NCc2ccccc2)C/C=C/C=C(/C#N)[C@H](O)[C@@H](C)C1
inactive: all assays above

C[C@@H]1C[C@H](C)C[C@H](C)[C@@H](O)CC(=O)O[C@H]([C@@H]2CCC[C@H]2C(=O)OCCN2CCN(Cc3ccc(Br)cc3)CC2)C/C=C/C=C(/C#N)[C@H](O)[C@@H](C)C1
inactive: all assays above

C[C@@H]1C[C@H](C)C[C@H](C)[C@@H](O)CC(=O)O[C@H]([C@@H]2CCC[C@H]2C(=O)OCCN2CCN(Cc3ccc([N+](=O)[O-])cc3)CC2)C/C=C/C=C(/C#N)[C@H](O)[C@@H](C)C1
inactive: all assays above

COC(=O)[C@@H](CCSC)NC(=O)[C@@H]1CCC[C@H]1[C@@H]1C/C=C/C=C(/C#N)[C@H](O)[C@@H](C)C[C@H](C)C[C@H](C)C[C@H](C)[C@@H](O)CC(=O)O1
inactive: all assays above

C[C@@H]1C[C@H](C)C[C@H](C)[C@@H](O)CC(=O)O[C@H]([C@@H]2CCC[C@H]2C(=O)OCCN2CCN(C(=O)OC(C)(C)C)CC2)C/C=C/C=C(/C#N)[C@H](O)[C@@H](C)C1
inactive: all assays above

C[C@@H]1C[C@H](C)C[C@H](C)[C@@H](O)CC(=O)O[C@H]([C@@H]2CCC[C@H]2C(=O)N2CCOCC2)C/C=C/C=C(/C#N)[C@H](O)[C@@H](C)C1
inactive: all assays above

COc1ccc2[nH]cc(CCNC(=O)[C@@H]3CCC[C@H]3[C@@H]3C/C=C/C=C(/C#N)[C@H](O)[C@@H](C)C[C@H](C)C[C@H](C)C[C@H](C)[C@@H](O)CC(=O)O3)c2c1
inactive: all assays above

C[C@@H]1C[C@H](C)C[C@H](C)[C@@H](O)CC(=O)O[C@H]([C@@H]2CCC[C@H]2C(=O)OCCN2CCN(Cc3ccc4ccccc4c3)CC2)C/C=C/C=C(/C#N)[C@H](O)[C@@H](C)C1
inactive: all assays above

C[C@@H]1C[C@H](C)C[C@H](C)[C@@H](O)CC(=O)O[C@H]([C@@H]2CCC[C@H]2C(=O)OCc2ccccn2)C/C=C/C=C(/C#N)[C@H](O)[C@@H](C)C1
inactive: all assays above

C[C@@H]1C[C@H](C)C[C@H](C)[C@@H](O)CC(=O)O[C@H]([C@@H]2CCC[C@H]2C(=O)OCCN2CCN(Cc3ccc(F)cc3)CC2)C/C=C/C=C(/C#N)[C@H](O)[C@@H](C)C1
inactive: all assays above

C[C@@H]1C[C@H](C)C[C@H](C)[C@@H](O)CC(=O)O[C@H]([C@@H]2CCC[C@H]2C(=O)N2CCN(Cc3ccccc3)CC2)C/C=C/C=C(/C#N)[C@H](O)[C@@H](C)C1
inactive: all assays above

C[C@@H]1C[C@H](C)C[C@H](C)[C@@H](O)CC(=O)O[C@H]([C@@H]2CCC[C@H]2C(=O)OCCN2CCN(C(=O)c3ccccc3)CC2)C/C=C/C=C(/C#N)[C@H](O)[C@@H](C)C1
inactive: all assays above

COc1ccc(CCNC(=O)[C@@H]2CCC[C@H]2[C@@H]2C/C=C/C=C(/C#N)[C@H](O)[C@@H](C)C[C@H](C)C[C@H](C)C[C@H](C)[C@@H](O)CC(=O)O2)cc1
inactive: all assays above

COC(=O)[C@@H](Cc1ccccc1)NC(=O)[C@@H]1CCC[C@H]1[C@@H]1C/C=C/C=C(/C#N)[C@H](O)[C@@H](C)C[C@H](C)C[C@H](C)C[C@H](C)[C@@H](O)CC(=O)O1
inactive: all assays above

CC(=O)N1CCN(CCOC(=O)[C@@H]2CCC[C@H]2[C@@H]2C/C=C/C=C(/C#N)[C@H](O)[C@@H](C)C[C@H](C)C[C@H](C)C[C@H](C)[C@@H](O)CC(=O)O2)CC1
inactive: all assays above

COC(=O)[C@@H](CC(C)C)NC(=O)[C@@H]1CCC[C@H]1[C@@H]1C/C=C/C=C(/C#N)[C@H](O)[C@@H](C)C[C@H](C)C[C@H](C)C[C@H](C)[C@@H](O)CC(=O)O1
inactive: all assays above

CC(=O)CN1CCN(CCOC(=O)[C@@H]2CCC[C@H]2[C@@H]2C/C=C/C=C(/C#N)[C@H](O)[C@@H](C)C[C@H](C)C[C@H](C)C[C@H](C)[C@@H](O)CC(=O)O2)CC1
inactive: all assays above

C[C@@H]1C[C@H](C)C[C@H](C)[C@@H](O)CC(=O)O[C@H]([C@@H]2CCC[C@H]2C(=O)NCCc2ccccn2)C/C=C/C=C(/C#N)[C@H](O)[C@@H](C)C1
inactive: all assays above

C[C@@H]1C[C@H](C)C[C@H](C)[C@@H](O)CC(=O)O[C@H]([C@@H]2CCC[C@H]2C(=O)OCC2CC2)C/C=C/C=C(/C#N)[C@H](O)[C@@H](C)C1
inactive: all assays above

C[C@@H]1C[C@H](C)C[C@H](C)[C@@H](O)CC(=O)O[C@H]([C@@H]2CCC[C@H]2C(=O)N2CCCC2)C/C=C/C=C(/C#N)[C@H](O)[C@@H](C)C1
inactive: all assays above

C[C@@H]1C[C@H](C)C[C@H](C)[C@@H](O)CC(=O)O[C@H]([C@@H]2CCC[C@H]2C(=O)N2CCCCC2)C/C=C/C=C(/C#N)[C@H](O)[C@@H](C)C1
inactive: all assays above

C[C@@H]1C[C@H](C)C[C@H](C)[C@@H](O)CC(=O)O[C@H]([C@@H]2CCC[C@H]2C(=O)OCCN2CCN(C(=O)OCc3ccccc3)CC2)C/C=C/C=C(/C#N)[C@H](O)[C@@H](C)C1
inactive: all assays above

C[C@@H]1C[C@H](C)C[C@H](C)[C@@H](O)CC(=O)O[C@H]([C@@H]2CCC[C@H]2C(=O)N2CCN(CCO)CC2)C/C=C/C=C(/C#N)[C@H](O)[C@@H](C)C1
inactive: all assays above

CCC(=O)NNC(=O)[C@@H]1CCC[C@H]1[C@@H]1C/C=C/C=C(/C#N)[C@H](O)[C@@H](C)C[C@H](C)C[C@H](C)C[C@H](C)[C@@H](O)CC(=O)O1
inactive: all assays above

C[C@@H]1C[C@H](C)C[C@H](C)[C@@H](O)CC(=O)O[C@H]([C@@H]2CCC[C@H]2C(=O)N2CCNCC2)C/C=C/C=C(/C#N)[C@H](O)[C@@H](C)C1
inactive: all assays above

COc1ccc(N2CCN(C(=O)[C@@H]3CCC[C@H]3[C@@H]3C/C=C/C=C(/C#N)[C@H](O)[C@@H](C)C[C@H](C)C[C@H](C)C[C@H](C)[C@@H](O)CC(=O)O3)CC2)cc1
inactive: all assays above

COC(=O)[C@@H](Cc1cnc[nH]1)NC(=O)[C@@H]1CCC[C@H]1[C@@H]1C/C=C/C=C(/C#N)[C@H](O)[C@@H](C)C[C@H](C)C[C@H](C)C[C@H](C)[C@@H](O)CC(=O)O1
inactive: all assays above

C[C@@H]1C[C@H](C)C[C@H](C)[C@@H](O)CC(=O)O[C@H]([C@@H]2CCC[C@H]2C(=O)OCCN2CCNCC2)C/C=C/C=C(/C#N)[C@H](O)[C@@H](C)C1
inactive: all assays above

Cc1ccc(CN2CCN(CCOC(=O)[C@@H]3CCC[C@H]3[C@@H]3C/C=C/C=C(/C#N)[C@H](O)[C@@H](C)C[C@H](C)C[C@H](C)C[C@H](C)[C@@H](O)CC(=O)O3)CC2)cc1
inactive: all assays above
